Screening results: PubChem, several laboratories
Compounds with a hit are over-represented: about 3.8% of the library has one in this group of screens.
Measles CPE – protection of cells from measles virus | Measles virus-infected cells, CPE protection, absorbance | actives 1.5% (n = 140,000) | AID 841 | protection (pct of control), % at 4 µM; in the data active = protection mostly above about 24%, no sharp cut-off; inactive = mostly below about 26%
BB579 growth dn – yeast BB579 growth reduction in restrictive medium. actives 0.51% (n = 140,000). inhibition, % at 10 µM. S. cerevisiae BB579 growth, OD615, 48 h. AID 804;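 active = inhibition above a set limit, 3 SD over the mean compound inhibition, cut at about 44% in these data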
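System: Saccharomyces cerevisiae DeaD strain BB579, replicative lifespan model yeast | Buffer or medium: Restrictive glucose-based CSMM-D medium | Times: 4 h preincubation and 48 h exposure at 30 °C | Detection: OD615 turbidity measurement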
RAM network inh – inhibitors of the yeast RAM network | actives 1.8% (n = 190,000) | AID 868 | S. cerevisiae dse1pr::URA3 reporter, 5-FOA growth OD615, 2 d; analog-sensitive cbk1-as2 kinase mutant strain | inhibition, % at 50 µM;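 active = inhibition above a set limit, 3 SD over mean compound inhibition, cut at about 8.4% in these data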;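 also: 0% = DMSO-only wells with no growth and 100% = 10 µM 1-NA-PP1 full growth; inhibition rescues growth on 5-FOA so higher OD means more RAM inhibition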
Yeast life ext – extends the lifespan of yeast; S. cerevisiae growth with nicotinamide, OD615; deaD strain in restrictive glucose medium; inhibition of the nicotinamide effect, % at 10 µM; actives 0.68% (n = 130,000);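 active = inhibition above a set limit, placed 3 SD over the median of all compounds, cut at about 26% in these data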;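 also: 0% = nicotinamide-treated wells and 100% = cells grown without nicotinamide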
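Assay system: engineered S. cerevisiae DeaD replicative-lifespan strain, galactose-grown log-phase cells; Buffer or medium: CSMM-D glucose medium, restrictive; Probe or stimulus: nicotinamide 1.5 mM; Compound: single dose 10 µM compound, 0.25% DMSO; Schedule: 4 h preincubation then 48 h treatment at 30 °C; Technique: OD615 measurement.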
An asterisk follows results filed as active; . = not tested or not shown.

SMILES	Measles CPE	BB579 growth dn	RAM network inh	Yeast life ext
c1ccc2nc3ccccc3nc2c1	10	60*	0	-8
O=C1CC(=O)N(c2ccccc2)N1c1ccccc1	24	-14	2	28*
CCOc1ccc(Oc2ccccc2NC(=O)CCNC(C)=O)cc1	.	.	1	.
CCn1c(SCC(=O)Nc2nc3ccc(OC)cc3s2)nc2c1c(=O)n(C)c(=O)n2C	27*	-35	2	-4
C=CCNc1oc(Cc2cccc3ccccc23)nc1C#N	19	-5	6	-6
CCC1(C)CC(c2csc(N)n2)CCO1 (stereo not drawn)	65*	5	0	10
COc1cccc(/C=N/Nc2snc(SC)c2C#N)c1	9	-61	2	-28
CCn1ncc(Br)c1C(=O)Nc1ccc(C(=O)OC(C)C)cc1	38*	-36	2	-17
OCCN(CCO)CC(O)COc1ccc(C23CC4CC(CC(C4)C2)C3)cc1 (stereo not drawn)	5	46*	-2	-10
O=c1[nH]c(=O)n(CCO)c2nnn(Cc3ccccc3)c12	30*	-15	0	-3
CCC(=O)NC(c1ccccc1Cl)c1c(O)ccc2ccccc12 (stereo not drawn)	7	-30	2	5
Clc1ccccc1Cc1noc(CN2CCCCC2CCc2ccccn2)n1 (stereo not drawn)	.	.	0	.
O=C(NCc1ccc(Cl)cc1)c1ccc2nc[nH]c2c1	4	-15	1	-2
COc1ccc(CCN2C(=O)CC(NNc3ccc([N+](=O)[O-])cc3)C2=O)cc1OC (stereo not drawn)	.	.	1	.
CC(C)(C)c1cc[n+](CC(=O)Nc2cc(C(F)(F)F)ccc2N2CCOCC2)cc1	.	.	2	.
O=C(Nc1nc2ccccc2n1CCOc1ccc(Cl)cc1)c1ccco1	40*	9	1	-9
COc1ccc(NCc2nnc(SCC(=O)c3ccc(OC)cc3)o2)cc1	38*	-85	4	-5
Cc1ccc2[nH]c3c(c2c1)CC/C(=C/c1ccccc1)C3=O	9	-86	4	81*
O=c1c(-c2ccc(Cl)cc2)cnc2n1CCS2	.	.	0	.
CCCc1ccc(-c2cc(NC(=O)CSc3nnc(N)s3)n(-c3ccccc3)n2)cc1	5	-29	3	-7
CCCc1nnc(NC(=O)CCC(=O)N2CCN(CCOc3ccc(C)cc3)CC2)s1	2	-7	1	-11
CCOC(=O)N1CCC(Nc2nc3ccccc3n3nnnc23)CC1	34*	-49	4	-23
CN(C)c1ccc(NC(=O)CN2CCN(S(=O)(=O)c3cc(Cl)ccc3Cl)CC2)cc1	12	-16	1	-5
O=C(c1ccc(Br)cc1)c1sc(N2CCOCC2)nc1-c1ccccc1	.	.	9.4*	.
O=C(NCCN1C(=O)S/C(=C/c2ccccc2)C1=O)C1CCCN1C(=O)c1cccs1 (stereo not drawn)	11	-33	9.5*	-5
SMILES	Measles CPE	BB579 growth dn	RAM network inh	Yeast life ext
CCn1c(=S)sc2c(=O)n(-c3ccccc3)c(SC)nc21	33	-36	3	6
O=C(Nc1ncccn1)C1CCCN1S(=O)(=O)c1ccc(Cl)c(Cl)c1 (stereo not drawn)	45*	-12	0	-7
O=C1NC2(CCCCC2)C(=O)N1CCS(=O)(=O)Oc1ccc(Br)cc1	.	.	8.8*	.
COc1ccc(S(=O)(=O)n2oc(=O)cc2-c2ccccc2)cc1OC	9	57*	-1	18
CC1(C)CC(=O)C(C(c2cccc([N+](=O)[O-])c2)C2C(=O)CC(C)(C)CC2=O)C(=O)C1	8	-47	-1	27*
CCCCCCOc1ccc(-c2ccc(C#N)cn2)cc1	9	-76	10*	-15
Cn1c(COc2ccc3ccccc3c2)nnc1SCC(=O)OC1CCCCC1	7	-12	1	.
Cc1cc(C(=O)N/N=C/c2ccc(O)c([N+](=O)[O-])c2)n[nH]1	8	-16	0	-2
Cc1ccc(NC(=O)COc2ccc(Br)cc2C)cc1	26*	9	3	-1
CNS(=O)(=O)c1ccc(NC(=O)C2c3ccccc3Oc3ccccc32)cc1	6	-18	3	3
CCOC(=O)c1c(C)[nH]c(C(=O)COC(=O)/C=C/c2ccc(OCC#N)c(OC)c2)c1C	.	.	5	.
COC(=O)C(Cc1ccc(OC(=O)c2ccccc2C)cc1)N1Cc2ccccc2C1=O (stereo not drawn)	10	-67	8.9*	-2
Cc1nnsc1C(=O)NC(C)C12CC3CC(CC(C3)C1)C2 (stereo not drawn)	16	-37	1	7
COc1ccc(-c2nnc(Nc3ccc(CC(N)=O)cc3)c3ccccc23)cc1	64*	-7	2	-4
O=c1cc(-c2ccccc2)c2ccccc2[nH]1	76*	9	2	-9
Clc1cc(Cl)cc(CSc2nnc(-c3sccc3-n3cccc3)o2)c1	15	-16	8	-2
Cc1c(-n2c(SCC(N)=O)nc3ccccc3c2=O)c(=O)n(-c2ccccc2)n1C	.	.	1	.
COc1cc(NC(=S)N2CCN(c3ccccn3)CC2)cc(OC)c1	31*	-16	1	2
C=CCn1ncc(OC)c(Cl)c1=O	89*	-57	0	-6
COc1ccc(N=c2oc3cc(O)ccc3cc2C(=O)NCC2CCCO2)cc1 (stereo not drawn)	7	-83	4	-8
CCOC(=O)C1Cc2c([nH]c3ccccc23)CN1 (stereo not drawn)	42*	-35	0	-16
COCCCn1nnnc1SCC(=O)N1c2ccccc2CC1C (stereo not drawn)	.	.	1	.
O=C1c2ccccc2C(=O)N1Cc1ccco1	14	44*	1	-11
O=S(=O)(Nc1cccnc1Cl)c1ccc2c(c1)OCCO2	33*	-10	0	8
Cc1ccccc1C(=O)N/N=C/c1ccc([N+](=O)[O-])s1	44*	-17	1	-4
SMILES	Measles CPE	BB579 growth dn	RAM network inh	Yeast life ext
S=C(Nc1ccc(Br)cc1Cl)NN1CCOCC1	.	.	2	.
COc1ccc(N(C(=O)c2cnccn2)C(C(=O)NC2CCCCC2)c2ccc(O)cc2)cc1 (stereo not drawn)	.	.	0	.
CCCNC(=O)Cn1cnc2sc(C(=O)Nc3cc(OC)c(OC)c(OC)c3)c(C)c2c1=O	6	-20	2	5
COc1cc2c(cc1OC)C(C(=O)O)C(c1ccc(C)o1)N(C)C2=O (stereo not drawn)	6	-16	1	-22
NC(=O)CSc1nnc(Cn2c(=O)sc3ccccc32)n1CCc1ccccc1	19	-28	1	7
CCC1(C)CC(=O)N(c2ccc(C(=O)O)c(O)c2)C1=O (stereo not drawn)	36*	20	1	-11
Nc1cccc(S(=O)(=O)Nc2ccccc2)c1	.	.	2	.
Cc1cc[n+](-c2nc([O-])sc2/C=N/Nc2ccc([N+](=O)[O-])cc2)cc1	49*	-33	3	-11
C=CCn1c(SCC(=O)N2CC(=O)Nc3ccccc32)nc2scc(-c3cccs3)c2c1=O	81*	-40	8	-1
O=C(O)c1cccc(N/N=C/c2sc(N3CCOCC3)nc2-c2ccccc2)c1	12	-1	1	-3
O=C(COc1ccccc1)n1nc(-c2ccc(Cl)cc2)nc1NCc1ccco1	40*	-77	7	-6
